Calls of active or inactive are those of the source. No cut-off for these calls is given here. Starred links: 1 amine or outer side, 2 acyl side, 3 side chain; linkers in the order of their positions; H or OH if unused. Positions of bridges follow the written chain, without caps; N, C: chain ends. Non-standard residues stand in square brackets, D forms with d. Residues, ends and D or L forms follow the SMILES beside them. Chains are numbered I, II in the order given. Gly(N-piperonyl) = O=C(O)CNCc1ccc2c(c1)OCO2; Gly(Nα-4-Cl-benzyl) = O=C(O)CNCc1ccc(Cl)cc1; N(4-MeOBn)Gly = COc1ccc(CNCC(=O)O)cc1; X3 = CC(c1ccccc1)N(CC(=O)[*:2])[*:1]; N(4-MeBn)Gly = Cc1ccc(CNCC(=O)O)cc1; N(isopentyl)Gly = CC(C)CCNCC(=O)O; Nrpe = C[C@@H](NCC(=O)O)c1ccccc1; Gly(N-propargyl) = C#CCNCC(=O)O; X7 = O=C(CN(c1nccs1)[*:1])[*:2]; Gly(N-cPent) = O=C(O)CNC1CCCC1; NcPrGly = O=C(O)CNC1CC1
Tested on: HCC4017
Assay: Cytotoxicity against human HCC4017 cells assessed as reduction in cell viability at 20 uM after 24 hrs by MTS assay
Type: functional, cell-based
In short: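 HCC4017 cells (RPMI, 5% FBS) and HBEC-3KT normal lung cells (KSFM with recombinant human EGF and bovine pituitary extract) were plated at 10 000 cells/well in triplicate and left to adhere overnight. They were exposed to 1 or 20 μM compound for 24 h. MTS reagent was then added for 2 h and absorbance read at 490 nm. Viability is % of untreated control wells.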

| Compound | Activity |
| --- | --- |
| COc1ccc(CN(CC(=O)N(CC(=O)NC(CCCCN)C(=O)NC(CCCCN)C(=O)NC(CCSC)C(=O)NCCCCC(NC(=O)C(CCSC)NC(=O)C(CCCCN)NC(=O)C(CCCCN)NC(=O)CN(Cc2ccc(Cl)cc2)C(=O)CN(Cc2ccc(OC)cc2)C(=O)CN(C(=O)CN(Cc2ccc3c(c2)OCO3)C(=O)CNC(C)c2ccccc2)C(C)c2ccccc2)C(N)=O)Cc2ccc(Cl)cc2)C(=O)CN(C(=O)CN(Cc2ccc3c(c2)OCO3)C(=O)CNC(C)c2ccccc2)C(C)c2ccccc2)cc1 (configuration not stated) (I: H-[X3][Gly(N-piperonyl)][X3][N(4-MeOBn)Gly][Gly(Nα-4-Cl-benzyl)]KKMK-NH2 / II: H-[X3][Gly(N-piperonyl)][X3][N(4-MeOBn)Gly][Gly(Nα-4-Cl-benzyl)]KKM; amide I:9-II:C; configuration not given here) | Active |
| C#CCN(CC(=O)NC(CCCCN)C(=O)NC(CCCCN)C(=O)NC(CCSC)C(=O)NCCCCC(NC(=O)C(CCSC)NC(=O)C(CCCCN)NC(=O)C(CCCCN)NC(=O)CN(CC#C)C(=O)CN(Cc1ccc(OC)cc1)C(=O)CN(C(=O)CN(Cc1ccc2c(c1)OCO2)C(=O)CNC(C)c1ccccc1)C(C)c1ccccc1)C(N)=O)C(=O)CN(Cc1ccc(OC)cc1)C(=O)CN(C(=O)CN(Cc1ccc2c(c1)OCO2)C(=O)CNC(C)c1ccccc1)C(C)c1ccccc1 (configuration not stated) (I: H-[X3][Gly(N-piperonyl)][X3][N(4-MeOBn)Gly][Gly(N-propargyl)]KKMK-NH2 / II: H-[X3][Gly(N-piperonyl)][X3][N(4-MeOBn)Gly][Gly(N-propargyl)]KKM; amide I:9-II:C; configuration not given here) | Active |
| COc1ccc(CN(CC(=O)N(CC(=O)NC(CCCCN)C(=O)NC(CCCCN)C(=O)NC(CCSC)C(=O)NCCCCC(NC(=O)C(CCSC)NC(=O)C(CCCCN)NC(=O)C(CCCCN)NC(=O)CN(Cc2ccc(C)cc2)C(=O)CN(Cc2ccc(OC)cc2)C(=O)CN(C(=O)CN(Cc2ccc3c(c2)OCO3)C(=O)CNC(C)c2ccccc2)C(C)c2ccccc2)C(N)=O)Cc2ccc(C)cc2)C(=O)CN(C(=O)CN(Cc2ccc3c(c2)OCO3)C(=O)CNC(C)c2ccccc2)C(C)c2ccccc2)cc1 (configuration not stated) (I: H-[X3][Gly(N-piperonyl)][X3][N(4-MeOBn)Gly][N(4-MeBn)Gly]KKMK-NH2 / II: H-[X3][Gly(N-piperonyl)][X3][N(4-MeOBn)Gly][N(4-MeBn)Gly]KKM; amide I:9-II:C; configuration not given here) | Active |
| COc1ccc(CN(CC(=O)N(CC(=O)NC(CCCCN)C(=O)NC(CCCCN)C(=O)NC(CCSC)C(=O)NCCCCC(NC(=O)C(CCSC)NC(=O)C(CCCCN)NC(=O)C(CCCCN)NC(=O)CN(C(=O)CN(Cc2ccc(OC)cc2)C(=O)CN(C(=O)CN(Cc2ccc3c(c2)OCO3)C(=O)CNC(C)c2ccccc2)C(C)c2ccccc2)C2CCCC2)C(N)=O)C2CCCC2)C(=O)CN(C(=O)CN(Cc2ccc3c(c2)OCO3)C(=O)CNC(C)c2ccccc2)C(C)c2ccccc2)cc1 (configuration not stated) (I: H-[X3][Gly(N-piperonyl)][X3][N(4-MeOBn)Gly][Gly(N-cPent)]KKMK-NH2 / II: H-[X3][Gly(N-piperonyl)][X3][N(4-MeOBn)Gly][Gly(N-cPent)]KKM; amide I:9-II:C; configuration not given here) | Active |
| COc1ccc(CN(CC(=O)N(CC(=O)NC(CCCCN)C(=O)NC(CCCCN)C(=O)NC(CCSC)C(=O)NCCCCC(NC(=O)C(CCSC)NC(=O)C(CCCCN)NC(=O)C(CCCCN)NC(=O)CN(C(=O)CN(Cc2ccc(OC)cc2)C(=O)CN(C(=O)CN(Cc2ccc3c(c2)OCO3)C(=O)CNC(C)c2ccccc2)C(C)c2ccccc2)C(C)c2ccccc2)C(N)=O)C(C)c2ccccc2)C(=O)CN(C(=O)CN(Cc2ccc3c(c2)OCO3)C(=O)CNC(C)c2ccccc2)C(C)c2ccccc2)cc1 (configuration not stated) (I: H-[X3][Gly(N-piperonyl)][X3][N(4-MeOBn)Gly][X3]KKMK-NH2 / II: H-[X3][Gly(N-piperonyl)][X3][N(4-MeOBn)Gly][X3]KKM; amide I:9-II:C; configuration not given here) | Active |
| COc1ccc(CN(CC(=O)N(CC(=O)NC(CCCCN)C(=O)NC(CCCCN)C(=O)NC(CCSC)C(=O)NCCCCC(NC(=O)C(CCSC)NC(=O)C(CCCCN)NC(=O)C(CCCCN)NC(=O)CN(C(=O)CN(Cc2ccc(OC)cc2)C(=O)CN(C(=O)CN(Cc2ccc3c(c2)OCO3)C(=O)CNC(C)c2ccccc2)C(C)c2ccccc2)C2CC2)C(N)=O)C2CC2)C(=O)CN(C(=O)CN(Cc2ccc3c(c2)OCO3)C(=O)CNC(C)c2ccccc2)C(C)c2ccccc2)cc1 (configuration not stated) (I: H-[X3][Gly(N-piperonyl)][X3][N(4-MeOBn)Gly][NcPrGly]KKMK-NH2 / II: H-[X3][Gly(N-piperonyl)][X3][N(4-MeOBn)Gly][NcPrGly]KKM; amide I:9-II:C; configuration not given here) | Active |
| COc1ccc(CN(CC(=O)NC(CCCCN)C(=O)NC(CCCCN)C(=O)NC(CCSC)C(=O)NCCCCC(NC(=O)C(CCSC)NC(=O)C(CCCCN)NC(=O)C(CCCCN)NC(=O)CN(Cc2ccc(OC)cc2)C(=O)CN(Cc2ccc(OC)cc2)C(=O)CN(C(=O)CN(Cc2ccc3c(c2)OCO3)C(=O)CNC(C)c2ccccc2)C(C)c2ccccc2)C(N)=O)C(=O)CN(Cc2ccc(OC)cc2)C(=O)CN(C(=O)CN(Cc2ccc3c(c2)OCO3)C(=O)CNC(C)c2ccccc2)C(C)c2ccccc2)cc1 (configuration not stated) (I: H-[X3][Gly(N-piperonyl)][X3][N(4-MeOBn)Gly][N(4-MeOBn)Gly]KKMK-NH2 / II: H-[X3][Gly(N-piperonyl)][X3][N(4-MeOBn)Gly][N(4-MeOBn)Gly]KKM; amide I:9-II:C; configuration not given here) | Active |
| COc1ccc(CN(CC(=O)NC(CC(C)C)C(=O)NC(CCCCN)C(=O)NC(CCCCN)C(=O)NC(CCSC)C(=O)NCCCCC(NC(=O)C(CCSC)NC(=O)C(CCCCN)NC(=O)C(CCCCN)NC(=O)C(CC(C)C)NC(=O)CN(Cc2ccc(OC)cc2)C(=O)CN(C(=O)CN(Cc2ccc3c(c2)OCO3)C(=O)CNC(C)c2ccccc2)C(C)c2ccccc2)C(N)=O)C(=O)CN(C(=O)CN(Cc2ccc3c(c2)OCO3)C(=O)CNC(C)c2ccccc2)C(C)c2ccccc2)cc1 (configuration not stated) (I: H-[X3][Gly(N-piperonyl)][X3][N(4-MeOBn)Gly]LKKMK-NH2 / II: H-[X3][Gly(N-piperonyl)][X3][N(4-MeOBn)Gly]LKKM; amide I:9-II:C; configuration not given here) | Active |
| COc1ccc(CN(CC(=O)NC(C)C(=O)NC(CCCCN)C(=O)NC(CCCCN)C(=O)NC(CCSC)C(=O)NCCCCC(NC(=O)C(CCSC)NC(=O)C(CCCCN)NC(=O)C(CCCCN)NC(=O)C(C)NC(=O)CN(Cc2ccc(OC)cc2)C(=O)CN(C(=O)CN(Cc2ccc3c(c2)OCO3)C(=O)CNC(C)c2ccccc2)C(C)c2ccccc2)C(N)=O)C(=O)CN(C(=O)CN(Cc2ccc3c(c2)OCO3)C(=O)CNC(C)c2ccccc2)C(C)c2ccccc2)cc1 (configuration not stated) (I: H-[X3][Gly(N-piperonyl)][X3][N(4-MeOBn)Gly]AKKMK-NH2 / II: H-[X3][Gly(N-piperonyl)][X3][N(4-MeOBn)Gly]AKKM; amide I:9-II:C; configuration not given here) | Active |
| COc1ccc(CN(CC(=O)N(CC(=O)NC(CCCCN)C(=O)NC(CCCCN)C(=O)NC(CCSC)C(=O)NCCCCC(NC(=O)C(CCSC)NC(=O)C(CCCCN)NC(=O)C(CCCCN)NC(=O)CN(C(=O)CN(Cc2ccc(OC)cc2)C(=O)CN(C(=O)CN(Cc2ccc3c(c2)OCO3)C(=O)CNC(C)c2ccccc2)C(C)c2ccccc2)c2nccs2)C(N)=O)c2nccs2)C(=O)CN(C(=O)CN(Cc2ccc3c(c2)OCO3)C(=O)CNC(C)c2ccccc2)C(C)c2ccccc2)cc1 (configuration not stated) (I: H-[X3][Gly(N-piperonyl)][X3][N(4-MeOBn)Gly][X7]KKMK-NH2 / II: H-[X3][Gly(N-piperonyl)][X3][N(4-MeOBn)Gly][X7]KKM; amide I:9-II:C; configuration not given here) | Active |
| COc1ccc(CN(CC(=O)N(CCC(C)C)CC(=O)NC(CCCCN)C(=O)NC(CCCCN)C(=O)NC(CCSC)C(=O)NCCCCC(NC(=O)C(CCSC)NC(=O)C(CCCCN)NC(=O)C(CCCCN)NC(=O)CN(CCC(C)C)C(=O)CN(Cc2ccc(OC)cc2)C(=O)CN(C(=O)CN(Cc2ccc3c(c2)OCO3)C(=O)CNC(C)c2ccccc2)C(C)c2ccccc2)C(N)=O)C(=O)CN(C(=O)CN(Cc2ccc3c(c2)OCO3)C(=O)CNC(C)c2ccccc2)C(C)c2ccccc2)cc1 (configuration not stated) (I: H-[X3][Gly(N-piperonyl)][X3][N(4-MeOBn)Gly][N(isopentyl)Gly]KKMK-NH2 / II: H-[X3][Gly(N-piperonyl)][X3][N(4-MeOBn)Gly][N(isopentyl)Gly]KKM; amide I:9-II:C; configuration not given here) | Active |
| COc1ccc(CN(CC(=O)N(CC(=O)N[C@@H](CCCCN)C(=O)N[C@H](CCCCN)C(=O)N[C@@H](CCSC)C(=O)NCCCC[C@H](NC(=O)[C@H](CCSC)NC(=O)[C@@H](CCCCN)NC(=O)[C@H](CCCCN)NC(=O)CN(Cc2ccc3c(c2)OCO3)C(=O)CN(Cc2ccc(OC)cc2)C(=O)CN(C(=O)CN(Cc2ccc3c(c2)OCO3)C(=O)CN[C@H](C)c2ccccc2)[C@H](C)c2ccccc2)C(N)=O)Cc2ccc3c(c2)OCO3)C(=O)CN(C(=O)CN(Cc2ccc3c(c2)OCO3)C(=O)CN[C@H](C)c2ccccc2)[C@H](C)c2ccccc2)cc1 (I: H-[Nrpe][Gly(N-piperonyl)][Nrpe][N(4-MeOBn)Gly][Gly(N-piperonyl)]K[dK]MK-NH2 / II: H-[Nrpe][Gly(N-piperonyl)][Nrpe][N(4-MeOBn)Gly][Gly(N-piperonyl)]K[dK]M; amide I:9-II:C) | Active |

Source: ChEMBL document CHEMBL4257452, “A mini-library system to investigate non-essential residues of lipid-phosphatidylserine (PS) binding peptide-peptoid hybrid PPS1” (Medchemcomm, 2017)
